Assay outcomes (PubChem)
Compounds with a hit are over-represented: about 2.9% of the library has one in this group of screens.
TRPC6 inh = mouse TRPC6 channel inhibition; Q61143; HEK293-TRPC6, membrane potential dye, ACh-evoked depolarization; stronger effect = lower value; B-score at 10 µM; 310,000 tested, 1.1% active;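 active = B-score under library mean minus 3 SD, initial fluorescence not abnormally high, positive integrated signal ratio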;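 also: B-score derived from integrated fluorescence ratio over the kinetic read; more negative B-score means stronger inhibition of depolarization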
TRPC6 activator = mouse TRPC6 channel activation; Q61143; HEK293-TRPC6 membrane potential dye fluorescence; stronger effect = higher value; B-score at 10 µM; 310,000 tested, 0.13% active; AID 2550;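 active = B-score of the integrated fluorescence ratio above library mean plus 3 SD, and starting fluorescence ratio within library mean plus 5 SD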;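 also: higher score means more depolarization so channel activation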
Kir21 block = Kir2.1 (mouse) channel inhibition. HEK293-Kir2.1, FluxOR thallium flux fluorescence; stronger effect = lower value. B-score at 10 µM. 310,000 tested, 0.85% active;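 active = fluorescence ratio B-score at or below minus 3 SD of library scores, with starting-brightness B-score within 2 SD, cut at about -4.2 in these data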;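 also: channel flux triggered by added potassium and thallium sulfate stimulus; B-score of peak minus minimum fluorescence over baseline after thallium stimulus; more negative B-score means stronger Kir2.1 block with less thallium influx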
TRPC4 PAM = allosteric potentiators of mouse TRPC4 channel; Q9QUQ5; HEK293 TRPC4beta/mu-opioid, DAMGO EC20, Fluo-4 Ca2+ flux; stronger effect = higher value; 310,000 tested, 0.42% active; AID 2227; B-score at 10 µM;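 active = B-score of calcium response area above 5 SD of library B-scores, with initial fluorescence ratio within 5 SD of library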;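 also: B-score of integrated fluorescence ratio over time as area under calcium response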
Target sequence (Q9QUQ5 whole entry, looked up): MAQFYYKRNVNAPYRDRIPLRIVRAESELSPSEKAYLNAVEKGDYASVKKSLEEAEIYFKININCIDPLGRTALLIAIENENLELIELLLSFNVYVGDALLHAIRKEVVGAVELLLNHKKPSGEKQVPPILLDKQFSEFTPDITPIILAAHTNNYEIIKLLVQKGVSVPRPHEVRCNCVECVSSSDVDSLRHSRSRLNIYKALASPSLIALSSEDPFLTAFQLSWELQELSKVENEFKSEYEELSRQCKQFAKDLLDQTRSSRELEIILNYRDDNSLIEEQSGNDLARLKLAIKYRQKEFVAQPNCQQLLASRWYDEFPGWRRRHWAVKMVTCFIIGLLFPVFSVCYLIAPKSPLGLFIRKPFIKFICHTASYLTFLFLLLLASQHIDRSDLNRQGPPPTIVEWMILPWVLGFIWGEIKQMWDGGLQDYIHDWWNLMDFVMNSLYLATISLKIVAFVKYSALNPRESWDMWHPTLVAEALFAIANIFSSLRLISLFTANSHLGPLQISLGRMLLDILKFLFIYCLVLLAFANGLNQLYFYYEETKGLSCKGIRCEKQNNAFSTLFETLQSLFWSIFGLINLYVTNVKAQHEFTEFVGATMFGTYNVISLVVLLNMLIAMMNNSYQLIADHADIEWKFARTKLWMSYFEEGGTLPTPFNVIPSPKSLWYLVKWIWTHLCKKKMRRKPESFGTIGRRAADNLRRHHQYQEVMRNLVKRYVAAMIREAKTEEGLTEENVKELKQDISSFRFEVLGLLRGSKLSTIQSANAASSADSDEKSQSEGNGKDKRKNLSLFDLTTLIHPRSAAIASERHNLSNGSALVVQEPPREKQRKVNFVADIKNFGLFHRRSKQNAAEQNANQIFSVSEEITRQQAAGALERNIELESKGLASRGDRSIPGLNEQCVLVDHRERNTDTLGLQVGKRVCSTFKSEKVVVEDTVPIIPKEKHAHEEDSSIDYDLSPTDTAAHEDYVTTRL
TRPC4 inh = blocks the mouse TRPC4 cation channel. HEK293 TRPC4beta/mu-opioid, DAMGO-evoked Fluo4 calcium flux; stronger effect = lower value. B-score at 10 µM. 300,000 tested, 0.39% active. AID 2247;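 active = B-score over 3 SD under the library average, no early fluorescence shift, positive overall ratio signal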
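Assay system: TRPC4beta/mu-opioid receptor HEK293 cell line; compound dosing: single concentration per test compound; detection: Fluo4 Ca2+ flux fluorescence; evaluation: per-well B score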
TRPC4 act = opens the mouse TRPC4 cation channel | B-score at 10 µM | 310,000 tested, 0.49% active | HEK293 TRPC4beta/mu-opioid, Fluo4 calcium fluorescence; stronger effect = higher value | Q9QUQ5;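 active = B-score above 5 SD of library B-scores, and initial fluorescence ratio not above library mean plus 5 SD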;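 also: positive B-score marks a calcium rise read as TRPC4 activation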
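system = HEK293 cells stably co-expressing mouse TRPC4beta and mu-opioid receptor | schedule = Fluo4 dye loading 45 min at room temperature, 110 s recording | measure = B-scored integrated calcium fluorescence ratio | signal = Fluo4 calcium-sensitive dye fluorescence, kinetic, 1 Hz baseline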
TRPC4 spec 2 = second selectivity test of TRPC6 inhibitors: effect on mouse TRPC4; shares compounds with TRPC6 inh; HEK293 TRPC4/MOR, membrane potential dye fluorescence; channel activated by saturating DAMGO dose; inhibition, % at 10 µM; 920 tested, 42% active;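 active = compounds whose fluorescence signal differed from control wells by over 3 SD, either direction, in both duplicate plates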
TRPC4 spec = tests whether TRPC6 inhibitors also affect mouse TRPC4 | shares compounds with TRPC6 inh | 920 tested, 61% active | HEK293 TRPC4/mu-opioid, membrane potential fluorescence | AID 2777 | activity change, negative = inhibition, % at 10 µM;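 active = rise or fall in signal beyond 3 SD of buffer-only wells in both replicate plates, either sign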;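 also: integrated kinetic ratio of fluorescence range over baseline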
HEK293 MPD ctr 2-1 = second check of TRPC6 inhibitor effects in parental HEK293 cells; 920 tested, 31% active; parental HEK293 membrane potential dye fluorescence; maximal acetylcholine challenge after compound addition; AID 2779; shares compounds with TRPC6 inh; signal change vs control, % at 10 µM;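 active = membrane potential signal moving either way by over 3 SD of the maximum-effect control, in both duplicate plates, meaning non-specific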
HEK293 MPD ctr-1 = parental HEK293 nonspecific activity of TRPC6 inhibitors | membrane potential signal change, % at 10 µM | shares compounds with TRPC6 inh | AID 2780 | 920 tested, 60% active | parental HEK293 membrane potential dye fluorescence;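 active = membrane potential signal shifting up or down by more than 3 SD of buffer-only wells, on both duplicate plates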
HEK293 MPD ctr-2 = parental HEK293 nonspecific activity of TRPC6 modulators; shares compounds with TRPC6 inh; membrane potential dye fluorescence; membrane potential signal change, % at 10 µM; 2,400 tested, 51% active; AID 488924;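 active = membrane potential signal moves up or down beyond 5 SD from buffer-only wells, on both duplicate plates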
HEK293 MPD ctr 2-2 = second check of TRPC6 modulator effects in parental HEK293 cells; shares compounds with TRPC6 inh; membrane potential dye fluorescence; after compound, maximal acetylcholine stimulation; inhibition, % at 10 µM; 2,400 tested, 14% active;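 active = membrane potential signal drops by more than 5 SD from the mean control signal, in both duplicate plates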;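 also: plate controls were acetylcholine ECmax control wells for no effect and buffer only wells for full effect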
TRPC4/MOR mod = tests whether TRPC6 modulators also affect mouse TRPC4; HEK293 TRPC4/mu-opioid, membrane potential fluorescence; percent change from control (negative = decrease, positive = increase), % at 10 µM; AID 488927; 2,400 tested, 69% active; shares compounds with TRPC6 inh;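 active = membrane potential signal moved up or down beyond 5 SD of buffer control wells, in both duplicate plates, actives on both sides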;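 also: plate controls were assay buffer wells for no effect and DAMGO maximal-effect wells for full effect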
TRPC4 ctr inh 2 = second selectivity test of TRPC6 modulators against mouse TRPC4; shares compounds with TRPC6 inh; inhibition, % at 10 µM; HEK293 TRPC4/mu-opioid, membrane potential dye fluorescence; stimulated with maximal-effect DAMGO; 2,400 tested, 55% active;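 active = drop in membrane potential signal beyond 5 SD of the control wells in both duplicate plates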;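 also: TRPC4 counter screen for TRPC6 hits run under conditions tuned for TRPC6 not TRPC4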
TRPC6 block conf = mouse TRPC6 inhibitor confirmation; shares compounds with TRPC6 inh; HEK293-TRPC6, membrane potential dye, ACh-evoked depolarization; inhibition, % at 10 µM; 3,300 tested, 43% active;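 active = fluorescence ratio falls more than 5 SD below the full-stimulation control mean, in both duplicate runs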;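 also: integrated fluorescence ratio of peak minus minimum over baseline after agonist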
TRPC6 act conf = confirmation of mouse TRPC6 activators | shares compounds with TRPC6 inh | 2,800 tested, 11% active | HEK293-TRPC6 membrane potential dye fluorescence, FDSS | activation, % at 10 µM;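 active = ratio signal rise beyond 5 SD above unstimulated control wells' mean, seen in both duplicate runs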;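 also: plate controls were buffer EC0 wells for no effect and acetylcholine ECmax response for full effect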
* hit, by the source's call; i = inactive; x = no result given.

SMILES	TRPC6 inh	TRPC6 activator	Kir21 block	TRPC4 PAM	TRPC4 inh	TRPC4 act	HEK293 MPD ctr-2	HEK293 MPD ctr 2-2	TRPC4/MOR mod	TRPC4 ctr inh 2	TRPC6 block conf	TRPC6 act conf	others
COc1ccc(C(=O)C2CCCN(Cc3ccc(C)s3)C2)c(OC)c1 (stereo unspecified)	i	i	-3	i	i	i	x	x	x	x	x	x
O=[N+]([O-])c1ccccc1-c1cc(-c2ccccc2)cc(-c2ccccc2)[n+]1Cc1ccccc1Cl	-5.7*	i	-9.1*	i	i	i	i	i	-8.5%*	i	i	i
OC(Cc1ccccc1)(c1ccccc1)C1CN2CCC1CC2 (stereo unspecified)	-5.4*	i	-1.2	i	i	i	152%*	i	33%*	i	52%*	x
CC[n+]1c(/C=C/C=C/c2ccc(N(C)C)cc2)sc2ccccc21	i	i	-4	i	i	i	x	x	x	x	x	x
COc1cc2c(cc1OC)-c1c(OC)c(OC)cc3c1[C@H](C2)N(C)CC3	-7.7*	i	0.44	i	i	i	-412%*	i	-58%*	38%*	45%*	i
COc1cc(C(=O)OC2C[C@H]3CC[C@@H](C2)N3C)ccc1O (stereo partly specified)	i	i	0.31	i	i	i	x	x	x	x	x	x
Oc1ccc2c3c1O[C@H]1c4[nH]c5ccccc5c4C[C@@]4(O)C(C2)N(CC2CC2)CC[C@]314	i	i	-0.5	i	i	i	x	x	x	x	x	x
CN1C[C@H](CNC(=O)OCc2ccccc2)C[C@@H]2c3cccc4c3c(cn4C)C[C@H]21	i	i	-2.3	i	i	i	x	x	x	x	x	x
COc1ccc(C(=O)C2CCCN(Cc3cccc(C)n3)C2)c(OC)c1 (stereo unspecified)	-6.4*	i	-0.92	i	i	i	i	i	9.5%*	i	i	x
C[N+]12CCC(CC1)C(C(O)(c1ccccc1)c1cccs1)C2 (stereo unspecified)	-5.7*	i	-0.01	i	i	i	i	i	i	i	55%*	i
Cc1nn(Cc2ccccc2)c(Cl)c1C(=O)NC1CCCc2ccccc21 (stereo unspecified)	i	i	1.7	i	i	i	x	x	x	x	x	x
